Legend:
Mus musculus [1] = assay: Behavioral effect in albino mouse assessed as change in locomotor activity during 10 mins at 100 umol/kg, ip after 0.5 hrs; type: functional
In short: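 Mouse activity counted by actophotometer for 10 min 24 h before dosing, then again 0.5 h after 100 µmol/kg ip. % change = 100 − [(post × 100)/pre]. N = 6, mean ± SEM, Student's t test at p < 0.05.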

Mus musculus [2] = species: Mus musculus; assay: Protection index, ratio of TD50 to ED50 by MES test for albino mouse; type: functional
In short: (§1)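 Mice were trained on a 3.2 cm rod turning at 6 rpm, then dosed ip at 20–1000 µmol/kg and tested at 0.5 h. […] PI = TD50/ED50, with ED50 from the MES test.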

[3] = Neurotoxicity in ip dosed albino mouse during 1 min by rotarod test; type: toxicity, organism-based; conditions: in vivo; in short: as §1
Mus musculus [4] = assay: Anticonvulsant activity in ip dosed albino mouse treated 0.5 hrs before PTZ challenge by scPTZ test; type: functional
In short: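 Compound given ip (20–1000 µmol/kg in 0.5% methyl cellulose) 0.5 h before pentylenetetrazole, which was dissolved in 0.9% NaCl and injected subcutaneously in the posterior midline of mice. Onset and severity of convulsions were scored, and ED50 was derived.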

Mus musculus [5] = assay: Anticonvulsant activity in ip dosed albino mouse assessed as absence of hind limb tonic extension after 0.5 hrs by MES test; type: functional, Hindlimb; conditions: for ED50: Mus musculus, albino, Hindlimb, ip, 0.5 h
In short: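 Mice given compound ip at 20–1000 µmol/kg, suspended in 0.5% methyl cellulose/water. Seizure induced 0.5 h later by electroconvulsometer, 50 mA, 60 cycle alternating current, 0.25 s via ear clip electrodes. Protection is reduced duration or absence of hind limb tonic extension. ED50 from at least three doses giving 10–90% protection.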

Rattus norvegicus [6] = assay: CNS toxicity in albino rat assessed as duration of immobility at 100 umol/kg, ip after 0.5 hrs by Porsolt's swimpool test (Rvb= 82 +/- 2.9); conditions: in vivo
Rattus norvegicus [7] = assay: CNS toxicity in albino rat assessed as duration of immobility at 100 umol/kg, ip after 0.5 hrs by Porsolt's swimpool test (Rvb= 92 +/- 1.2); conditions: in vivo
Rattus norvegicus [8] = assay: CNS toxicity in albino rat assessed as duration of immobility at 100 umol/kg, ip after 0.5 hrs by Porsolt's swimpool test (Rvb= 104 +/- 1.8); conditions: in vivo

SMILES | Activity (Mus musculus [1]) | PI (Mus musculus [2]) | TD50 at 1 min [3] | ED50 (Mus musculus [4]) | pED50 (Mus musculus [5]) | ED50 (Mus musculus [5]) | Activity (Rattus norvegicus [6]) | Activity (Rattus norvegicus [7]) | Activity (Rattus norvegicus [8])
COc1ccc(C2CC(Nc3nc4ccc(Cl)cc4s3)=NN2C(C)=O)cc1 (configuration not stated) | 35.91% | 2.01 | 187 µmol/kg | 97.3 µmol/kg | 4.03 | 93.3 µmol/kg | 88 s | – | –
COc1ccc(/C=C/C(=O)Nc2nc3ccc(C)cc3s2)cc1 | – | 2.24 | 468 µmol/kg | – | 3.68 | 209 µmol/kg | – | – | –
COc1ccc(C2CC(Nc3nc4ccccc4s3)=NN2C(C)=O)cc1 (configuration not stated) | – | 1.63 | 369 µmol/kg | – | 3.65 | 226 µmol/kg | – | – | –
O=C(/C=C/c1ccc(O)cc1)Nc1nc2ccc(Cl)cc2s1 | – | 1.28 | 413 µmol/kg | – | 3.49 | 322 µmol/kg | – | – | –
O=C(/C=C/c1ccco1)Nc1nc2ccc(Cl)cc2s1 | – | 1.2 | 658 µmol/kg | – | 3.26 | 544 µmol/kg | – | – | –
CC(=O)N1N=C(Nc2nc3ccccc3s2)CC1c1ccco1 (configuration not stated) | – | 1.41 | 538 µmol/kg | – | 3.42 | 382 µmol/kg | – | – | –
CC(=O)N1N=C(Nc2nc3ccc([N+](=O)[O-])cc3s2)CC1c1ccco1 (configuration not stated) | – | 1.29 | 355 µmol/kg | – | 3.56 | 274 µmol/kg | – | – | –
COc1ccc(/C=C/C(=O)Nc2nc3ccccc3s2)cc1 | – | 1.24 | 540 µmol/kg | – | 3.36 | 435 µmol/kg | – | – | –
COc1ccc(/C=C/C(=O)Nc2nc3ccc(Cl)cc3s2)cc1 | – | 1.79 | 465 µmol/kg | – | 3.59 | 259 µmol/kg | – | – | –
CC(=O)N1N=C(Nc2nc3ccc([N+](=O)[O-])cc3s2)CC1c1ccccc1 (configuration not stated) | – | 1.65 | 357 µmol/kg | – | 3.67 | 216 µmol/kg | – | – | –
O=C(/C=C/c1ccc(O)cc1)Nc1nc2ccccc2s1 | – | 1.78 | 925 µmol/kg | – | 3.29 | 517 µmol/kg | – | – | –
CC(=O)N1N=C(Nc2nc3ccccc3s2)CC1c1ccccc1 (configuration not stated) | – | 1.57 | 498 µmol/kg | – | 3.5 | 315 µmol/kg | – | – | –
O=C(/C=C/c1ccc(O)cc1)Nc1nc2ccc([N+](=O)[O-])cc2s1 | – | 1.57 | 602 µmol/kg | – | 3.42 | 382 µmol/kg | – | – | –
O=C(/C=C/c1ccc(Cl)cc1)Nc1nc2ccc([N+](=O)[O-])cc2s1 | – | 3.03 | 787 µmol/kg | – | 3.59 | 259 µmol/kg | – | – | –
O=C(/C=C/c1ccccc1)Nc1nc2ccc([N+](=O)[O-])cc2s1 | – | 1.3 | 633 µmol/kg | – | 3.31 | 485 µmol/kg | – | – | –
COc1ccc(/C=C/C(=O)Nc2nc3ccc([N+](=O)[O-])cc3s2)cc1 | – | 1.47 | 466 µmol/kg | – | 3.5 | 315 µmol/kg | – | – | –
O=C(/C=C/c1ccco1)Nc1nc2ccccc2s1 | – | 1.15 | 898 µmol/kg | – | 3.11 | 781 µmol/kg | – | – | –
CC(=O)N1N=C(Nc2nc3ccc(Cl)cc3s2)CC1c1ccco1 (configuration not stated) | – | 1.82 | 387 µmol/kg | – | 3.67 | 212 µmol/kg | – | – | –
CC(=O)N1N=C(Nc2nc3ccccc3s2)CC1c1ccc(Cl)cc1 (configuration not stated) | – | 1.73 | 364 µmol/kg | – | 3.68 | 209 µmol/kg | – | – | –
CC(=O)N1N=C(Nc2nc3ccc([N+](=O)[O-])cc3s2)CC1c1ccc(O)cc1 (configuration not stated) | – | 1.29 | 210 µmol/kg | – | 3.79 | 162 µmol/kg | – | – | –
O=C1NC(=O)C(c2ccccc2)(c2ccccc2)N1 [PHENYTOIN] | – | 8.01 | 110 µmol/kg | – | – | 13.8 µmol/kg | – | – | –
COc1ccc(/C=C/C(=O)Nc2nc3ccc(Cl)cc3s2)cc1O | – | 1.46 | 470 µmol/kg | – | 3.51 | 320 µmol/kg | – | – | –
Cc1ccc2nc(NC(=O)/C=C/c3ccc(O)cc3)sc2c1 | – | 1.42 | 387 µmol/kg | – | 3.57 | 271 µmol/kg | – | – | –

SMILES | Activity (Mus musculus [1]) | PI (Mus musculus [2]) | TD50 at 1 min [3] | ED50 (Mus musculus [4]) | pED50 (Mus musculus [5]) | ED50 (Mus musculus [5]) | Activity (Rattus norvegicus [6]) | Activity (Rattus norvegicus [7]) | Activity (Rattus norvegicus [8])
Cc1ccc2nc(NC(=O)/C=C/c3ccc(Cl)cc3)sc2c1 | – | 2.67 | 408 µmol/kg | – | 3.82 | 152 µmol/kg | – | – | –
CC(=O)N1N=C(Nc2nc3ccc(Cl)cc3s2)CC1c1ccc(O)cc1 (configuration not stated) | – | 1.97 | 210 µmol/kg | 107 µmol/kg | 3.97 | 106 µmol/kg | – | – | –
O=C(/C=C/c1ccccc1)Nc1nc2ccccc2s1 | – | 1.28 | 832 µmol/kg | – | 3.19 | 646 µmol/kg | – | – | –
CC(=O)N1N=C(Nc2nc3ccc(C)cc3s2)CC1c1ccco1 (configuration not stated) | – | 1.51 | 243 µmol/kg | – | 3.79 | 160 µmol/kg | – | – | –
COc1ccc(C2CC(Nc3nc4ccc([N+](=O)[O-])cc4s3)=NN2C(C)=O)cc1O (configuration not stated) | – | 1.43 | 256 µmol/kg | – | 3.75 | 178 µmol/kg | – | – | –
Cc1ccc2nc(NC(=O)/C=C/c3ccccc3)sc2c1 | – | 1.4 | 534 µmol/kg | – | 3.42 | 380 µmol/kg | – | – | –
COc1ccc(/C=C/C(=O)Nc2nc3ccccc3s2)cc1O | – | 1.12 | 556 µmol/kg | – | 3.31 | 495 µmol/kg | – | – | –
O=C(/C=C/c1ccco1)Nc1nc2ccc([N+](=O)[O-])cc2s1 | – | 1.39 | 834 µmol/kg | – | 3.22 | 597 µmol/kg | – | – | –
O=C(/C=C/c1ccc(Cl)cc1)Nc1nc2ccccc2s1 | – | 1.1 | 402 µmol/kg | – | 3.44 | 367 µmol/kg | – | – | –
COc1ccc(C2CC(Nc3nc4ccccc4s3)=NN2C(C)=O)cc1O (configuration not stated) | – | 1.47 | 382 µmol/kg | – | 3.59 | 259 µmol/kg | – | – | –
O=C(/C=C/c1ccccc1)Nc1nc2ccc(Cl)cc2s1 | – | 1.34 | 570 µmol/kg | – | 3.37 | 425 µmol/kg | – | – | –
COc1ccc(/C=C/C(=O)Nc2nc3ccc([N+](=O)[O-])cc3s2)cc1O | – | 2.13 | 793 µmol/kg | – | 3.43 | 372 µmol/kg | – | – | –
O=C(/C=C/c1ccc(Cl)cc1)Nc1nc2ccc(Cl)cc2s1 | – | 2.82 | 576 µmol/kg | – | 3.69 | 204 µmol/kg | – | – | –
CC(=O)N1N=C(Nc2nc3ccc(Cl)cc3s2)CC1c1ccc(Cl)cc1 (configuration not stated) | 31.66% | 4.35 | 345 µmol/kg | 81.5 µmol/kg | 4.1 | 79.5 µmol/kg | – | 134 s | –
COc1ccc(C2CC(Nc3nc4ccc(Cl)cc4s3)=NN2C(C)=O)cc1O (configuration not stated) | – | 2.16 | 276 µmol/kg | 132 µmol/kg | 3.89 | 127 µmol/kg | – | – | –
CC(=O)N1N=C(Nc2nc3ccc([N+](=O)[O-])cc3s2)CC1c1ccc(Cl)cc1 (configuration not stated) | – | 2.48 | 328 µmol/kg | 138 µmol/kg | 3.88 | 132 µmol/kg | – | – | –
COc1ccc(/C=C/C(=O)Nc2nc3ccc(C)cc3s2)cc1O | – | 1.18 | 321 µmol/kg | – | 3.57 | 271 µmol/kg | – | – | –
CC(=O)N1N=C(Nc2nc3ccc(Cl)cc3s2)CC1c1ccccc1 (configuration not stated) | – | 1.52 | 245 µmol/kg | – | 3.79 | 161 µmol/kg | – | – | –
CC(=O)N1N=C(Nc2nc3ccc(C)cc3s2)CC1c1ccccc1 (configuration not stated) | 23.93% | 2.49 | 265 µmol/kg | 112 µmol/kg | 3.97 | 106 µmol/kg | – | – | 151 s
COc1ccc(C2CC(Nc3nc4ccc([N+](=O)[O-])cc4s3)=NN2C(C)=O)cc1 (configuration not stated) | – | 1.69 | 246 µmol/kg | 149 µmol/kg | 3.84 | 145 µmol/kg | – | – | –
CC(=O)N1N=C(Nc2nc3ccccc3s2)CC1c1ccc(O)cc1 (configuration not stated) | – | 2.06 | 513 µmol/kg | – | 3.6 | 249 µmol/kg | – | – | –
Cc1ccc2nc(NC(=O)/C=C/c3ccco3)sc2c1 | – | 1.19 | 603 µmol/kg | – | 3.3 | 505 µmol/kg | – | – | –

Source: ChEMBL document CHEMBL1156127, “Synthesis, anticonvulsant activity and 3D-QSAR study of some prop-2-eneamido and 1-acetyl-pyrazolin derivatives of aminobenzothiazole” (Eur J Med Chem, 2010)
